S100A4 inh HTS = inhibitors of human S100A4 binding to myosin IIA peptide; S100A4/TAMRA-MyoIIA peptide fluorescence polarization; actives 0.14% (n = 360,000); AID 652163; P26447; inhibition, % at 10.7 µM;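 active means mean inhibition of at least 70% across replicates, with every replicate also reaching that level; inconclusive means mean inhibition reaches 70% but some replicates fall short; inactive means mean inhibition below 70%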
Target sequence (P26447 whole entry, looked up): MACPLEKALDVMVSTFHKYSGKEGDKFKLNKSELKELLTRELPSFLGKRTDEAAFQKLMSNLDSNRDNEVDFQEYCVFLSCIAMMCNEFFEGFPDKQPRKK
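Test system – S100A4 monomer (human) · Compound – single-point compound testing · Schedule – 5 min incubation before reading · Probe or stimulus – TAMRA-labelled myosin IIA heavy-chain peptide probe, 5 nM · Benchmarks – neutral control DMSO, positive control TFP · Medium – Calcium-containing HEPES buffer, pH 7.2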
miR-122 sensor = blocks miR-122 activity in Huh7 sensor cells; Huh7 miR-122 Renilla luciferase sensor, 48 h; neutral wells = 0, positive control = 100; activation (reporter increase), % at 12.5 µM; actives 0.3% (n = 340,000); AID 602342;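 active means mean replicate activation score at least 90 and every replicate individually at or above 90; inconclusive means only one of the two criteria met; inactive means neither criterion met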;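 further: higher luciferase means less miR-122 activity so hits act as miR-122 inhibitors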
Rtt109 HAT inh = blocks Candida albicans Rtt109/Vps75 acetyltransferase activity; Q5AAJ8; purified Rtt109/Vps75, ThioGlo CoA-SH fluorescence, 4 h; inhibition, % at 34.9 µM; actives 0.16% (n = 330,000); AID 540336;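 active means inhibition of at least 50% in every replicate; inconclusive means best replicate reaches 50% inhibition but some replicates fall short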
ERAP1 inh = inhibitors of human ERAP1 aminopeptidase; inhibition, % at 10.7 µM; recombinant ERAP1, Leu-AMC fluorescence, 60 min; actives 0.15% (n = 340,000);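 active means mean replicate inhibition of at least 30%, or all replicates individually reaching that 30% level; inactive means mean below 30% and not every replicate reaching it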;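 further: 0% = neutral control wells and 100% = L-leucinethiol positive control wells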
AF4-AF9 inh = blocks AF4 peptide binding to human AF9; AID 651704; AlphaScreen, biotin-AF4 peptide binding to FLAG-AF9; inhibition, % at 10 µM; P42568; actives 0.47% (n = 350,000);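 active means every replicate reaching a set inhibition limit, whatever the replicate mean, cut at about 25% in these data; inconclusive means mean inhibition reaches that limit but some replicates miss it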;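 further: 0% = plate neutral control median and 100% = total signal loss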
Target sequence (P42568 whole entry, looked up): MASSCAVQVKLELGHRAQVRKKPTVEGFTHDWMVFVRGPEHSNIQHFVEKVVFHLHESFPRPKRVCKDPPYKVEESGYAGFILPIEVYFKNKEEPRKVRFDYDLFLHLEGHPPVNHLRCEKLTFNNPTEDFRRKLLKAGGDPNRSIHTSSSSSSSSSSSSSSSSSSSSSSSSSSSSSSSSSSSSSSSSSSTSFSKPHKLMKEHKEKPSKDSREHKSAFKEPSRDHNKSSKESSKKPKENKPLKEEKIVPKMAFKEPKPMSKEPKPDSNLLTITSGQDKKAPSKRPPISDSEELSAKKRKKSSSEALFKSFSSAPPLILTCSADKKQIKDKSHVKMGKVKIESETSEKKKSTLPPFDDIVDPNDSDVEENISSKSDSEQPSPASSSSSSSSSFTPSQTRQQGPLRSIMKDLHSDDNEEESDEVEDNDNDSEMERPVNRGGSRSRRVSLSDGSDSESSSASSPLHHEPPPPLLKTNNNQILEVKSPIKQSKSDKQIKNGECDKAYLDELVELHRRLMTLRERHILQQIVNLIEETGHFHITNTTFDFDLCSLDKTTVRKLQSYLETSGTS
Active calls of the source: *; u = inconclusive; x = no result shown; + = active, no number; [ ] = remark or other dose. This is a sample that favours compounds with a hit; in the whole collection about 0.86% have one here.

SMILES | S100A4 inh HTS | miR-122 sensor | Rtt109 HAT inh | ERAP1 inh | AF4-AF9 inh
CCOC(=O)N1CCN(C(c2ccnc3ccccc23)c2nnnn2-c2ccc3c(c2)OCCO3)CC1 (stereo unspecified) | 0 | x | x | 3 | 1
C/C=C/n1ccnc1CC(O)(c1ccccc1)c1ccc(C)cc1 (stereo unspecified) | 0 | x | 60* | x | 1
CC(=O)N1CCOc2ccc(S(=O)(=O)NCCc3cccc(C)c3)cc21 | -1 | 116* | -4 | 0 | 0
CN(C)c1ccc(C(CNC(=O)c2ccccc2F)c2c[nH]c3ccccc23)cc1 (stereo unspecified) | 3 | 26 | -1 | 0 | 7
CCCNC(=O)N1CC2(CN(CC3CCCCC3)C2)c2c(n(C)c3cc(OC)ccc23)[C@@H]1CO | -4 | x | x | -1 | 33*
NC(=NCc1ccccc1)NN=Cc1ccnc2ccccc12 | 1 | x | x | 9 | 27*
CCOC(=O)CN1C(=O)C(C)(C)Oc2ccc(C(=O)Nc3ccccc3)cc21 | x | 159* | -8 | x | x
Cc1cc(C)cc(NS(=O)(=O)c2ccc(NC(=S)NC(=O)c3cccs3)cc2)c1 | x | 133* | 25 | x | x
CCC(=O)N(C)C[C@H]1Oc2ncc(C#Cc3ccncc3)cc2C(=O)N([C@H](C)CO)C[C@H]1C | 8 | -7[16.7 µM] | x | 76* | -14
N#C[C@H]1[C@H](c2ccccc2C2=CCCCC2)[C@@H](CO)N1S(=O)(=O)c1cccc(F)c1 | 13 | x | x | -2 | 1
COc1ccc(NS(=O)(=O)c2cc(C)ccc2NC(=O)c2cc(C)oc2C)cc1 | x | 404* | 0 | x | x
CO[C@H]1CN(C)C(=O)c2cc(NC(=O)CC(F)(F)F)ccc2OC[C@@H](C)N(C(=O)c2ccccc2F)C[C@H]1C | -38 | x | x | 1 | 1
CO[C@H]1CN(C)C(=O)c2cc(NC(=O)NC3CCCCC3)ccc2OC[C@@H](C)N(CC2CCOCC2)C[C@@H]1C | 7 | x | x | 0 | -21
O=S1(=O)CC(O)C(NCc2cccnc2)C1 (stereo unspecified) | x | -1 | 65* | x | x
C[C@H]1CN([C@@H](C)CO)S(=O)(=O)c2ccc(-c3cncnc3)cc2O[C@@H]1CN(C)C(=O)C1CCCCC1 | 8 | x | x | x | 1
C[C@H](CO)N1C[C@H](C)[C@@H](CN(C)Cc2ccc(C(=O)Nc3ccccc3N)cc2)Oc2ccc(NC(=O)C3CC3)cc2CC1=O | -1 | 8[16.7 µM] | x | 0 | 1
CCNC(=O)[C@H]1[C@H](CO)[C@H]2Cn3c(ccc(/C=C/c4ccccc4)c3=O)[C@@H]1N2C(=O)C1CCCC1 | 5 | x | x | -1 | -14
O=C1CCC(=O)N1c1ccc(-c2nc3ccccc3s2)cc1 | -1 | 3 | 52* | 9 | 0
CCc1ccc(C(O)c2ncc(-c3ccccc3F)[nH]2)cc1 (stereo unspecified) | -5 | x | x | -1 | 2
CN1CCCCN2[C@H](CO)[C@@H](c3ccc(C#Cc4ccccc4F)cc3)[C@H]2C1 | -2 | 2[16.7 µM] | x | 14 | 8
Cc1noc(C)c1NC(=O)Nc1ccc2c(c1)C(=O)N([C@H](C)CO)C[C@@H](C)[C@H](CN(C)C(=O)NC1CCCCC1)O2 | 6 | 3[16.7 µM] | x | -3 | -9
COc1cccc(OCc2cc(/C=N/Nc3ccc(C(=O)O)cc3)ccc2OC)c1 | 5 | -47 | 50* | -1 | -14
CCc1nnc(NC(=O)CN2C(=O)NC3(CCCC3)C2=O)s1 | 2 | x | 5 | 39* | 0
CO[C@H]1CN(C)C(=O)c2ccc(NC(C)=O)cc2OC[C@@H](C)N(Cc2cncnc2)C[C@@H]1C | -1 | x | x | -1 | 3
Cc1cccc(Nc2nc(-c3ccc(F)c(C)c3)cs2)n1 | 4 | 7 | x | -1 | -7
SMILES | S100A4 inh HTS | miR-122 sensor | Rtt109 HAT inh | ERAP1 inh | AF4-AF9 inh
Cc1ccc(S(=O)(=O)NCC[C@H]2CC[C@@H](NC(=O)c3cnccn3)[C@H](CO)O2)cc1 | 13 | 12[16.7 µM] | x | 8 | 0
CN1CCN(CCCNC(=O)c2ccc(/C=C3/Sc4ccccc4N(Cc4cccc(Cl)c4)C3=O)cc2)CC1 | -3 | -7 | 43 | 5 | 27*
COCC(=O)N1[C@@H](CO)[C@@H](c2ccc(-c3cccc(F)c3)cc2)C12CN(C(=O)C1CC1)C2 | -21 | x | x | x | 0
CC(C)(O)c1cn([C@@H]2C[C@@H]3O[C@@H](CO)CC[C@@H]3O[C@@H]2CCc2ccc(-c3cccnc3)cc2)nn1 | 11 | x | x | 0 | -3
COc1cc2nc(Nc3ccc(C)c(Cl)c3)nc(N)c2cc1OC | 6 | x | 4 | 8 | 33*
C[C@H](CO)N1C[C@H](C)[C@H](CN(C)Cc2ccc(C(=O)Nc3ccccc3N)cc2)Oc2ccc(NC(=O)C3CC3)cc2CC1=O | 0 | 165*[16.7 µM] | x | -3 | 1
C[C@@H]1CCCCO[C@@H](CN(C)Cc2ccc(Cl)c(Cl)c2)[C@H](C)CN([C@@H](C)CO)C(=O)c2cc(NS(=O)(=O)c3cn(C)cn3)ccc2O1 | -4 | -5[16.7 µM] | x | 0 | 7
C[C@@H]1CN([C@H](C)CO)C(=O)c2cc(C#CC3CC3)cnc2O[C@@H]1CN(C)S(C)(=O)=O | 117* | 4[16.7 µM] | x | 0 | -7
C=CCN=c1scc(-c2ccccc2)n1/N=C/c1ccccn1 | 0 | 11 | 1 | 0 | 28*
CCOc1ccc(N2C(=O)C(Cl)=C(N3CCOCC3)C2=O)cc1 | -2 | 7 | 116* | 0 | 7
Nc1cnccc1C(=O)O | 80* | -6 | 7 | -3 | -7
CO[C@H]1CN(C)C(=O)c2cc(NC(=O)Nc3ccccc3F)ccc2OC[C@H](C)NC[C@@H]1C | 20 | 5[16.7 µM] | x | -7 | -13
C[C@H](NC(=O)C[C@@H]1C[C@@H]2c3cc(NC(=O)CC4CC4)ccc3O[C@@H]2[C@H](CO)O1)c1ccccc1 | 2 | 0[16.7 µM] | x | 2 | 0
C[C@H]1CCCCO[C@@H](CN(C)Cc2ccc3c(c2)OCO3)[C@@H](C)CN([C@@H](C)CO)C(=O)c2cc(N(C)C)ccc2O1 | 7 | 1[16.7 µM] | x | 2 | 20
CN1CCN(c2ccccc2NC(=O)c2ccc(N3CCCCC3)c([N+](=O)[O-])c2)CC1 | -2 | -6 | -4 | -2 | 27*
OC(c1cc(Cl)cc(Cl)c1)c1ncc(-c2ccccc2F)[nH]1 (stereo unspecified) | -28 | 150* | x | 6 | 1
C[C@H]1CN([C@@H](C)CO)C(=O)c2cc(-c3ccc(C#N)cc3)cnc2O[C@H]1CN(C)C(=O)CN(C)C | 1 | 0[16.7 µM] | x | 2 | -1
Cc1cc(C)n2c(Nc3ccc4c(c3)OCCO4)c(-c3ccccn3)nc2n1 | -7 | x | x | 54* | 18
CN(C)CCCN1c2ccc(O)cc2Sc2ccc(Cl)cc21 | 3 | x | x | 3 | 51*
Cc1ccc(NC(=O)C2CCC2)cc1S(=O)(=O)N1CCCCCC1 | 9 | -5 | -11 | -2 | 7
CN1c2ccc(-c3ccccc3)cc2[C@H]2[C@H](CCN2C(=O)NC2CCCCC2)[C@@H]1CO | -1 | x | x | 1 | 15

Source: PubChem BioAssay
